Screens from PubChem BioAssay.
Shown are actives, neighbours in structure and some others; about 4.1% of the full set was active somewhere.
DTT redox prof: compounds producing H2O2 with reducing agent – biochemical, NIH compound library profiling, artefact control for MLSCN library redox annotation, primary screen. DTT-dependent redox cycling H2O2, phenol red/HRP absorbance; 100% = 100 µM peroxide control, 0% = buffer. activation, % at 10 µM. actives 0.03% (n = 200,000). AID 878;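 active = activation of at least 50% relative to the plate's high and low controls in the primary single-dose screen; inactive = activation below 50%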;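 note: compound incubated with DTT at 0.8 mM final as the reducing agent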
ROMK primary: modulators of human ROMK potassium channel. P48048. Tet-inducible ROMK, thallium flux fluorescence; actives lie on both sides. B-score at 10 µM. actives 2% (n = 130,000);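 active = signal ratio slope over the read window, or its plate-corrected B-score, at least 3 SD from the plate mean, either direction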;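 note: B-score of the F/F0 ratio slope over 7 to 12 s after thallium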
Target sequence (P48048 whole entry, looked up): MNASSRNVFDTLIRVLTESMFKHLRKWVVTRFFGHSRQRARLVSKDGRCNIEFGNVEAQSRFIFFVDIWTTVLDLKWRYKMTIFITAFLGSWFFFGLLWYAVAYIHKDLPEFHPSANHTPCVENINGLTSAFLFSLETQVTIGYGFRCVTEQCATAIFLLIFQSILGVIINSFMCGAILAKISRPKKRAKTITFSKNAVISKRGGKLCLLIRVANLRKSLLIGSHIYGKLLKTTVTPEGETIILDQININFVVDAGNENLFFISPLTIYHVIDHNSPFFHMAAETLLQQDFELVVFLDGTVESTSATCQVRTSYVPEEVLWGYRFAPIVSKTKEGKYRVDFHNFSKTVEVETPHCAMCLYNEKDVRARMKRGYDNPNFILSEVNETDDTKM
Autophagy HCS: modulators of autophagy. MEF GFP-LC3 puncta imaging; test concentration mostly 10 µM. actives 0.98% (n = 190,000). AID 463193. calls only at 10 µM (by protocol);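 active = percentage of spot-positive cells more than 3 SD above its plate mean, without a fluorescence outlier flag or 80% toxicity; inconclusive = no clear call, values can overlap the other calls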;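 note: spot-positive cell cutoff set from DMSO-treated cells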
Dynein cargo inh: blocks dynein driven cargo transport along microtubules. actives 0.47% (n = 220,000). z-score, hits read low. AID 1381. 3617.4 mouse cells, GR-EGFP nuclear translocation imaging; test concentration mostly 20 µM; stimulated with dexamethasone, 1 µM; stronger effect = lower value;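 active = plate z-score of nuclear minus cytoplasmic receptor signal below a set negative limit, without overly bright fluorescence or cell loss, cut at about -3.5 in these data, passing the limit was not always enough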;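 note: z-score of nuclear minus cytoplasmic ring GR-EGFP intensity difference per well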
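Buffer or medium: Induction medium lacking tetracycline, stripped serum | Also added: Dexamethasone agonist, 1.0 µM final, for 30 min | Timing: 48 h induction, 1 h compound, 30 min dex at 37 °C | Detection: Formaldehyde fixation, Hoechst nuclear stain, 10x automated fluorescence imaging | Measure: Nuclear versus cytoplasmic GR-EGFP signal, averaged per well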
KCC2 mod: KCC2 (human) Cl- transport modulation; KCC2 cells, thallium flux FluoZin-2 fluorescence; actives 2.2% (n = 190,000); AID 1456; Q9H2X9; B-score of Tl+ flux slope (higher = more flux/activation; lower = inhibition) at 10 µM;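 active = thallium flux slope and its plate-corrected score both differing from the plate sample mean at a set confidence after two filtering rounds, in either direction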;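 note: slope of fluorescence scaled to starting intensity during 10 to 20 s after thallium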
KCC2 sec1: KCC2 (human) modulation, secondary assay | shares compounds with KCC2 mod | HEK293-KCC2, thallium flux, FluoZin2 fluorescence; stronger effect = higher value | normalised thallium flux (F/F0 slope) at 10 µM | actives 15% (n = 3,700) | AID 1713;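 active = thallium flux slope above the same plate's solvent-only control mean plus 3 SD; inconclusive = the two replicate wells disagree; inactive = no significant difference from solvent-only control wells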
KCC2 bumet counter: thallium flux despite bumetanide block in KCC2 cells, secondary assay 3; shares compounds with KCC2 mod; HEK293-KCC2 + bumetanide/ouabain, thallium flux FluoZin2; stronger effect = higher value; normalized thallium flux at 10 µM; actives 49% (n = 3,700);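 active = thallium entry rate above the same plate's blocked-transporter control wells by more than 3 SD; inconclusive = the two repeat wells disagree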;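 note: raw slope of fluorescence over initial fluorescence between 10 and 20 s after thallium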
KCC2 sec2: KCC2 (human) modulation, second secondary assay; normalized thallium flux at 10 µM; actives 23% (n = 3,700); HEK293-KCC2, thallium flux FluoZin2 fluorescence; actives lie on both sides; F/F0 rise rate, 10–20 s post-thallium; AID 1715; shares compounds with KCC2 mod;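 active = thallium flux slope more than 3 SD above or below the plate's solvent-only control mean, mostly below; inconclusive = the two repeat wells disagreed; inactive = no significant shift from solvent-only controls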;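 note: raw slope with 0.1% DMSO as baseline and bumetanide as block control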
HEK293 Tl flux: counter-screen for KCC2 modulators: effect in parental HEK293 cells. actives 46% (n = 3,700). thallium flux FluoZin2, ouabain; baseline-ratio fluorescence slope, 10–20 s after thallium. shares compounds with KCC2 mod. thallium flux rate (normalised fluorescence) at 10 µM;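 active = thallium flux rate significantly above the same plate's solvent-only control wells, beyond their mean plus 3 SD; inconclusive = the two replicate wells gave conflicting results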
KCC2 retest ouab: KCC2 (human) modulation, ouabain retest; shares compounds with KCC2 mod; HEK293-KCC2, thallium flux FluoZin2 fluorescence; bidirectional: low = inhibitor, high = activator; raw Tl+ flux slope (below DMSO = inhibition, above = activation) at 10 µM; actives 48% (n = 3,700);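 active = thallium flux slope beyond 3 SD from same-plate DMSO control mean in most replicates, usually higher, sometimes lower; inconclusive = repeat tests gave conflicting results; inactive = no significant difference from controls in most replicates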;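 note: slope of initial-normalized fluorescence between seconds 10 and 20 after thallium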
HEK counter2: acts in parental HEK cells, second KCC2 counter-screen; actives 33% (n = 3,700); AID 1718; thallium flux slope at 10 µM; HEK293 parental, thallium flux FluoZin-2 fluorescence slope; shares compounds with KCC2 mod;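 active = thallium flux slope above the same plate's solvent-control mean plus 3 SD in both duplicate wells; inconclusive = duplicate wells that disagreed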;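 note: run without ouabain in cells lacking the KCC2 cotransporter; slope of fluorescence scaled to its starting value between 10 and 20 s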
Active calls of the source: *; i = inactive; ? = inconclusive; . = no result shown.

SMILES	DTT redox prof	ROMK primary	Autophagy HCS	Dynein cargo inh	KCC2 mod	KCC2 sec1	KCC2 bumet counter	KCC2 sec2	HEK293 Tl flux	KCC2 retest ouab	HEK counter2
COc1ccnc(CSC(N)=Nc2cccc(C(F)(F)F)c2)c1	1.7	-0.422	i	-1.2	1.06	.	.	.	.	.	.
Cc1ccc(/C=N/n2c(-c3ccc(Cl)cc3)n[nH]c2=S)s1	4.7	0.802	i	0.187	10.4*	0.00806	0.0121*	0.031	0.0161*	?	0.0151*
Cc1cc2nc(N3C(=O)CNC3=S)sc2cc1C	-0.4	0.521	i	0.211	19*	0.0188*	0.0579*	0.038	0.0257*	0.0406*	0.015*
COCCNC(=O)CSc1ncnc2sc(-c3ccccc3)cc12	1.4	-0.791	i	-0.777	7.48*	0.0164	0.0206*	0.0316	0.014*	0.0218*	0.0165*
O=[N+]([O-])c1ccc(-c2cn3nc(-c4ccccc4)c(-c4ccccc4)nc3n2)cc1	.	-1.86	.	-0.286	-1.07	.	.	.	.	.	.
COc1cccc(-c2nc(NCCN3CCOCC3)c3ccccc3n2)c1O	-0.9	-0.844	i	0.366	-0.041	0.0103	0.00716	0.0328	0.00784	0.0215	?
N=c1c2c(-c3ccccc3)c(-c3ccccc3)oc2ncn1CCN1CCOCC1	23.6	-1.55	i	-0.811	-0.296	.	.	.	.	.	.
COC(=O)C1=NN(C(=O)c2ccc(Br)cc2)C(O)(C(C)(C)C)C1 (stereo unspecified)	-0.1	0.00262	i	-1.6	65.8*	0.0486*	0.136*	0.0464*	?	0.0995*	0.0215*
O=C(c1ccc2c3n(nc2c1)-c1ccc(Cl)cc1CO3)N1CCCCC1	.	.	.	-0.137	-2.23*	0.00666	0.00477	?	0.00791	?	0.0119
O=C(O)[C@H](Cc1ccccc1)NC(=O)N1CCN(c2ccc(F)cc2)CC1	.	.	.	0.0113	0.911	.	.	.	.	.	.
Cc1c(Cc2ccccc2)c(=O)oc2cc(OCc3ccc(C(=O)O)cc3)ccc12	-0.2	-0.0699	i	0.0669	-4.23*	0.00812	0.00561	0.0353	0.00625*	?	0.0108
CCC(CC)NC(=O)COC(=O)c1ccc(NS(=O)(=O)c2ccc3c(c2)OCCO3)cc1	0.3	0.929	i	-0.264	2.71*	0.00882	0.00741	0.0304	0.0069	0.0199	0.0104*
CN(CC1CCCO1)S(=O)(=O)c1ccc(C(=O)NCc2ccccc2)cc1 (stereo unspecified)	-0.3	-0.0521	i	-0.866	0.805	.	.	.	.	.	.
O=C(c1ccc(F)cc1)C(C(=O)N1CCCCC1)n1ccccc1=O (stereo unspecified)	-0.2	0.275	i	-0.682	-0.315	.	.	.	.	.	.
C/C(=N/NC(=O)c1cc(-c2ccc(Cl)s2)[nH]n1)c1ccco1	.	-0.0295	.	0.494	10.3*	0.00766	0.00965*	0.0293	0.0132*	0.0206	?
Cc1nn(C)cc1/C=C1\SC(=S)NC1=O	-1.4	-0.738	i	0.106	0.205	.	.	.	.	.	.
N#Cc1ccc(C23CC4(C2)[C@H](CN(Cc2ccc(-c5ccccc5)cc2)[C@@H]4c2ccccc2)C3c2ccccc2)cc1 (stereo partly specified)	.	.	.	-0.889	3.67*	0.0146	0.00494	0.0263	0.00753	0.0161	0.0103
S=c1[nH]nc(CNc2cccc(Cl)c2)o1	-1.7	0.8	i	0.084	-5.24*	0.0069	?	0.0248*	0.00771	0.0143*	0.0102
COc1ccccc1C1CC(=O)NC(C)=C1C(=O)OC(C)C (stereo unspecified)	-1.1	0.431	i	0.121	0.203	.	.	.	.	.	.
Cc1cccc(COCC(Cc2ccccc2)N2CCN(C(=O)c3ccc(C(F)(F)F)cc3)CCC2=O)c1 (stereo unspecified)	0.4	-1.26	i	-0.348	-0.533	.	.	.	.	.	.
Cc1ccc(N/N=C/c2c(C)c(C#N)c(=O)n(C)c2O)cc1C	0.2	2.1	i	-0.238	-3.95*	0.0103	0.00645	0.0353	?	0.0191	0.0107
CCOc1ccc(S(=O)(=O)Nc2ccccc2C(=O)NCc2ccco2)cc1	2.4	.	i	1.68	-1.43	.	.	.	.	.	.
O=Nc1ccc(O)c2ncccc12	.	.	.	-2.48	0.331	.	.	.	.	.	.
CCS(=O)(=O)N1Cc2ccccc2CC1C(=O)Nc1ccc(C)cc1 (stereo unspecified)	0.1	-0.0162	i	-0.618	0.705	.	.	.	.	.	.
Cc1cccc(NC2=C/C(=N/S(=O)(=O)c3cccs3)c3ccccc3C2=O)c1	6.4	0.737	i	-0.336	0.103	.	.	.	.	.	.
SMILES	DTT redox prof	ROMK primary	Autophagy HCS	Dynein cargo inh	KCC2 mod	KCC2 sec1	KCC2 bumet counter	KCC2 sec2	HEK293 Tl flux	KCC2 retest ouab	HEK counter2
CS(=O)(=O)N(CC(O)CON=C1c2ccccc2-c2ccccc21)c1ccc(F)cc1 (stereo unspecified)	0.0	-0.604	i	1.75	.	0.00604	0.00459	0.031	?	0.0192	0.01
CC(C)c1nn2c(=O)cc(O)nc2s1	-0.1	.	i	0.17	1.38	.	.	.	.	.	.
Fc1ccc(-c2noc(-c3ccc4c(c3)CCO4)n2)cc1	.	.	.	-0.616	-0.778	.	.	.	.	.	.
CCOc1ccc2nc(N3C(=O)CNC3=S)sc2c1	.	-0.531	.	1.07	9.96*	0.014*	0.0306*	0.0312	0.0139*	0.0255*	0.0123*
CCC1CCCCN1C(=S)NC(=O)c1ccc(F)c(S(=O)(=O)N2CCOCC2)c1 (stereo unspecified)	-0.3	.	i	-0.346	3.2*	?	0.0188*	0.0292	0.0105*	0.0288*	?
Cc1nn2c(NCC(C)C)c3c(nc2c1-c1ccccc1)CCC3	-0.1	.	i	-0.00146	9.49*	0.00882	0.00515	0.0301	0.00733	0.0183	0.0108
CC1(C)CC2CC(C)(CN2/C=N/c2sc3c(c2C#N)CC(C)(C)NC3(C)C)C1 (stereo unspecified)	.	.	.	-1.49	0.0181	.	.	.	.	.	.
NC(=O)/C(=C/c1ccco1)C(N)=S	.	.	.	-0.305	.	.	.	.	.	.	.
O=c1c2cc(Br)ccc2[nH]c(=S)n1Cc1cccnc1	-3.8	.	i	0.549	5.43*	?	0.0246*	0.034	0.0136*	0.0288	0.012*
Nc1nc(Nc2ccccc2F)nc(N2CCOCC2)c1[N+](=O)[O-]	.	.	.	2.55	-0.0506	.	.	.	.	.	.
O=C(CCNS(=O)(=O)c1ccc(Br)s1)NCc1ccc2c(c1)OCO2	-0.2	0.486	i	0.0575	0.104	.	.	.	.	.	.
CC(=O)c1cccc(NC(=O)N2CCCC2C(=O)Nc2ccc3c(c2)OCO3)c1 (stereo unspecified)	-0.3	0.405	i	-1.23	0.429	.	.	.	.	.	.
Oc1ccc(N=Nc2ccc3c(c2)OCCO3)c(O)c1	.	.	.	-3.19	-1.5	.	.	.	.	.	.
O=c1cc(-c2ccccc2Cl)oc2c([N+](=O)[O-])c(O)cc(O)c12	0.5	-0.791	i	0.756	-6.95*	0.00622	?	0.0185*	0.00571*	0.0108*	?
